Assay results reported in PubChem BioAssay AID489030 (Sanford-Burnham Center for Chemical Genomics, 2010).
About 2,400 (0.73%) of roughly 330,000 compounds were called active. The sample holds actives, similar compounds and a random draw of the others, so the mix is not that of the screen. How the source made its calls: active means inhibition of at least 40% at 20 µM; inactive means the rest.

Each compound was assayed against Apoptotic protease-activating factor 1 (Homo sapiens) (UniProt O14727) (assay: blockers of Apaf-1-driven caspase-3 activation – biochemical, DEVD-Rh110 fluorescence, uHTS, primary screen (AID 489030;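 further: plate controls were DMSO wells for no effect and DEVD-CHO caspase inhibitor wells for full effect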)). Conditions: reconstituted apoptosome caspase-3 activity, at 20 µM, active compounds read high.
Chain of Apoptotic protease-activating factor 1 (Homo sapiens) (O14727 whole entry, looked up): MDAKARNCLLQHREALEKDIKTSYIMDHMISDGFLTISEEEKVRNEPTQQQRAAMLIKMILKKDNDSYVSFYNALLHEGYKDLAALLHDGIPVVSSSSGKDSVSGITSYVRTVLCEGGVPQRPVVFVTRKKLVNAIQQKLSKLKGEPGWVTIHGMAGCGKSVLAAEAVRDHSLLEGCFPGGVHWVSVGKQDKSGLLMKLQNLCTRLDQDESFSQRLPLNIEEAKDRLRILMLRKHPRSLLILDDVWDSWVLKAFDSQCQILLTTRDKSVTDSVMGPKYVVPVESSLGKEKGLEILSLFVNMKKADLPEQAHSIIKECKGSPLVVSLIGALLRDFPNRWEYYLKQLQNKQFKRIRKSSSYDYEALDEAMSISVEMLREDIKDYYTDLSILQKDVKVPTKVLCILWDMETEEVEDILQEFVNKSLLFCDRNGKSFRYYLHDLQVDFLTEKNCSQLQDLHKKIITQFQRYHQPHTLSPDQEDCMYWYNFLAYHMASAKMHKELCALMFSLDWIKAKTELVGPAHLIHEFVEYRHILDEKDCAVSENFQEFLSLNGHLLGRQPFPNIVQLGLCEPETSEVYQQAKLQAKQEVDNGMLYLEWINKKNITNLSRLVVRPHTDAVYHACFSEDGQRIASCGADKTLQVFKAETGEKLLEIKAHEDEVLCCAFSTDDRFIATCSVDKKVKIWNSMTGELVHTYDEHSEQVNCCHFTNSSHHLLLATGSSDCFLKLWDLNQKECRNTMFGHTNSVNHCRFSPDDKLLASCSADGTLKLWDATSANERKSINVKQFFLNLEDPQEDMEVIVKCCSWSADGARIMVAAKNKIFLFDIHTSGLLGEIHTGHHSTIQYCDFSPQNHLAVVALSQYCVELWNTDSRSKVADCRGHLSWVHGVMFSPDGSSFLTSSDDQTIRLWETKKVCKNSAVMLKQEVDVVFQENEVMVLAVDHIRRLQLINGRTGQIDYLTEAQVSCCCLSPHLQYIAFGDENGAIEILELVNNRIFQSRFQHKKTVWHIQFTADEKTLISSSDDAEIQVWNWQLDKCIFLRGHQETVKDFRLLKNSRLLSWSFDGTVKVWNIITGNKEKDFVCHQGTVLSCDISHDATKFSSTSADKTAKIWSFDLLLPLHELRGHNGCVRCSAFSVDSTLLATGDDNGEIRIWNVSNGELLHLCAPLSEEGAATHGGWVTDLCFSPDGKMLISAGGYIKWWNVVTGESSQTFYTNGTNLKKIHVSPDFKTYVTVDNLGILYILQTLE
In short: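 Assay system – apoptosome proteins · Medium – Hepes buffer, pH 7.5 · Also added – cytochrome c with DEVD-Rh110 · Timing – 30 min compound preincubation, 50 min activation, room temperature · Detection – Rh110 fluorescence, excitation 480 nm, emission 540 nm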

inhibition, inactive:
Oc1cc(O)c2c(c1)OC(c1ccc(O)c(O)c1)C(O)C2 (stereo not drawn) -2.63%
Cc1ccc(S(=O)(=O)N2CCN(C(=O)N3CCOCC3)CC2)c(C)c1 -7.82%
CCc1ccc(CN(C)C(=O)CCc2nnc(-c3ccc(-c4ccccc4)cc3)o2)nc1 12.9%
CCOc1ccc(C(=O)CCN2CCOCC2)cc1 2.64%
Cc1c(C)n(Cc2ccc(Cl)cc2)c2ccc(C(=O)NCCCN3CCOCC3)cc12 25.9%
O=C(COc1ccc(S(=O)(=O)NCCc2ccccc2)cc1)N1CCCC1 -10.1%
Cc1ccc(C)c2c1cc(C)c1nnc(SCC(=O)Nc3cccc(C(=O)O)c3)n12 -9.82%
CCCOC(=O)c1c(NC(=O)c2cnn3c2NC(c2ccccc2)CC3C(F)(F)F)sc2c1CCCC2 (stereo not drawn) -7.9%
COC(=O)[C@@H](Cc1ccccc1)NC(=O)NCCc1ccccc1 -5.88%
O=C1CN(C(=O)COC(=O)/C=C/c2ccc(F)cc2)c2ccccc2N1 5.3%
OCCN1CCOCCOCCN(CCO)CCN(CCO)CC1 -5.95%
CC1COc2ccccc2N1S(=O)(=O)c1ccccc1 (stereo not drawn) 11.7%
Cc1cccc(OCCNC(=O)CSc2ccc(C(F)(F)F)cc2[N+](=O)[O-])c1 15.2%
CCOC(=O)Nc1ccc2c(c1)N(C(=O)CN1CCN3CCCC3C1)c1ccccc1CC2 (stereo not drawn) -1.68%
O=c1cc(CN2CCN(S(=O)(=O)/C=C/c3ccccc3)CC2)c2ccc(O)cc2o1 21.6%
O=c1nc(N/N=C/c2ccco2)cn[nH]1 2.62%
Cc1ccc(C(C)C)cc1OCC(=O)Nc1ccccc1N1CCCC1 16.1%
CCOc1ccc(Br)cc1S(=O)(=O)Nc1ccc(S(=O)(=O)Nc2cc(C)on2)cc1 9.47%

inhibition, active:
Cc1cc(C)n(-c2nc(SCC(=O)N3CCCC3)c3c4c(sc3n2)CCCC4)n1 43.6%
Oc1ccc(N=Cc2c(O)ccc3ccccc23)cc1 87.2%
NC(N)=N/N=C/c1ccc(OCc2ccc(Cl)cc2Cl)cc1 65.5%
Cc1ccc(S(=O)(=O)C(C#N)c2nc3ccccc3nc2N2CCCC2)cc1C (stereo not drawn) 60%
CC(=O)N=c1ncn(CC(COC(C)=O)OC(C)=O)c2nc[nH]c12 (stereo not drawn) 74.2%
